Only some compounds are listed: those with a hit (about 2.3% of all), similar ones and a draw of the others.
ABCB1 inh: ABCB1 efflux pump inhibitors, primary screen, cell-based, multiplex, flow cytometry, ABCG2 counter-screen. AID 1326, 2008. ATP-dependent translocase ABCB1 (Homo sapiens), P08183. CCRF-Adr cells, JC-1 efflux. inhibition, % at 6.6 µM. 190,000 compounds, 0.067% hits; in the data active means inhibition above about 40%;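 further: 0% = vehicle and 100% = reference inhibitor; higher value means more JC-1 retained so stronger ABCB1 efflux block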
Target sequence (P08183 whole entry, looked up): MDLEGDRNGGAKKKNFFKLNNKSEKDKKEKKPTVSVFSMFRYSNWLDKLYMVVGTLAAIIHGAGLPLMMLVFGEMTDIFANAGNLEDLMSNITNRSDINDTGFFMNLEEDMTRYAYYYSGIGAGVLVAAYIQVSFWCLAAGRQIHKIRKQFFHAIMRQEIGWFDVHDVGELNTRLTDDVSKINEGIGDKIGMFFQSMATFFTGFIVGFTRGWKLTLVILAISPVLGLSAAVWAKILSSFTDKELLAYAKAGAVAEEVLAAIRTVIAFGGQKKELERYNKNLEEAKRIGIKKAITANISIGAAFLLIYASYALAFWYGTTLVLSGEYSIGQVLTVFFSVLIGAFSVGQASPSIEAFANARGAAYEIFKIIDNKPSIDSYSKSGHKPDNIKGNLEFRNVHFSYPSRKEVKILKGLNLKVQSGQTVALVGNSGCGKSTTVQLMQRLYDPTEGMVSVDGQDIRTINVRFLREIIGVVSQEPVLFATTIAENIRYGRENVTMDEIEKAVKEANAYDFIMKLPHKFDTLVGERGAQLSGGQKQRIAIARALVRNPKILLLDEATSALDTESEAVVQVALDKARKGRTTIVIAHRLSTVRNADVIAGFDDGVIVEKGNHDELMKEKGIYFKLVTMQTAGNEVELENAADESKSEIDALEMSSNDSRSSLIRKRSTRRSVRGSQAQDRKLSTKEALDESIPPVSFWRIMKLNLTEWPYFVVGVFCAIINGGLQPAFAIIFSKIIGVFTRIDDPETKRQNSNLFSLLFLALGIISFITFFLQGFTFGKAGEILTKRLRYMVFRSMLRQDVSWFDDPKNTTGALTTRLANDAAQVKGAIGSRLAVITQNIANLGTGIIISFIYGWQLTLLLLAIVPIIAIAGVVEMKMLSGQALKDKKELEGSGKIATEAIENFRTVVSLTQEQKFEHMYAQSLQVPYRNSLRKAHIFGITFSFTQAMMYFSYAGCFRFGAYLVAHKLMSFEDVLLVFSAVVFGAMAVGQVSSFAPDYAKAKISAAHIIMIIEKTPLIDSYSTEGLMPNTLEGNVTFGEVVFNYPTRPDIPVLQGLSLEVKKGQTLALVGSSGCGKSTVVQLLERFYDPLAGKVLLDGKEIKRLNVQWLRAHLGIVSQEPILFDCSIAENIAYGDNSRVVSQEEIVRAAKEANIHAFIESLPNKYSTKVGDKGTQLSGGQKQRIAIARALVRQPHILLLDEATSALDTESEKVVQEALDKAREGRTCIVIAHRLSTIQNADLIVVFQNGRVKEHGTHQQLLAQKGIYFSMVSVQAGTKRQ
MEKK3 PB1 HTS: modulators of MEKK3-MEK5 PB1 binding, primary screen, biochemical, wildtype MEKK3, multiplex bead flow cytometry, Alexa488-MEK5 | bead-based flow cytometry, Alexa488-MEK5 binding to MEKK3; actives lie on both sides; 0 = blocked by unlabeled MEK5, 100 = vehicle | Mitogen-activated protein kinase kinase kinase 3 (Homo sapiens), Q99759 | binding response (% of control), % at 10 µM | 290,000 compounds, 1.4% hits | AID 1529, 2009;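 active means binding response more than 3 SD above or below the average of its plate-row segment, actives on both sides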;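 further: Alexa488 bead fluorescence after subtracting the streptavidin-only scavenger bead signal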
MEKK2 WT-MEK5: modulators of MEK5 binding to wildtype MEKK2, primary screen, biochemical, multiplex bead flow cytometry, Alexa488-MEK5 | binding response (% of control), % at 10 µM | 290,000 compounds, 1.1% hits | Alexa488-MEK5 binding to MEKK2 WT; actives lie on both sides | AID 1531, 2009; in the data active means binding response below about 67% or above about 130%
ABCG2 block: ABCG2 efflux pump inhibitors, primary screen, multiplex with ABCB1, IgMXP3 cells, flow cytometry; Broad substrate specificity ATP-binding cassette transporter ABCG2 (Homo sapiens), Q9UNQ0; JC-1 efflux; inhibition, % at 6.6 µM; 190,000 compounds, 0.1% hits;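 active means inhibition above 80%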;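 further: 0% = DMSO and 100% = nicardipine control wells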
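System: two drug-resistant human cell lines, ABCG2 and ABCB1; controls: nicardipine high and DMSO low controls; times: 10 min exposure at 25 °C with rotation, no wash; detection: flow cytometry of retained JC-1 fluorescence; read-out basis: percent efflux inhibition, scaled nicardipine 100% to DMSO 0%; doses: one concentration, 6.6 µM final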
MEKK2mut PB1 HTS: MEK5 binding signal on mutant MEKK2 PB1, primary screen, biochemical, multiplex bead flow cytometry, Alexa488-MEK5 | Alexa488-MEK5 binding to MEKK2 mutant | percent response, % at 10 µM | 290,000 compounds, 0.35% hits | AID 1530, 2009; in the data active means percent response above about 24%, passing the limit was not always enough
MEKK2wt confirm: modulators of MEK5 binding to wildtype MEKK2, confirmation, biochemical, single concentration, multiplex bead flow cytometry | shares compounds with MEKK3 PB1 HTS | Alexa488-MEK5 binding to MEKK2 WT; actives lie on both sides | binding response (% of control), % at 10 µM | 5,900 compounds, 2.4% hits | AID 1892, 2009; in the data active means binding response below about 16% or above about 210%; inactive means in between
MEKK2mut confirm: mutant MEKK2 PB1-MEK5 binding signal retest – biochemical, single concentration, multiplex bead flow cytometry, confirmation; shares compounds with MEKK3 PB1 HTS; Alexa488-MEK5 binding to MEKK2 mutant; percent response, % at 10 µM; 5,900 compounds, 2% hits; in the data active means percent response mostly above about 71%, no sharp cut-off; inactive means mostly below about 38%;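 further: higher means compound restores mutant binding toward wildtype level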
MEKK3 confirm: MEKK3 wild-type PB1 binding to MEK5, inhibitors, confirmation, biochemical, bead multiplex flow cytometry, single concentration, wildtype. shares compounds with MEKK3 PB1 HTS. Alexa488-MEK5 binding to MEKK3; hits give low values. binding response (% of control), % at 10 µM. 5,900 compounds, 1.8% hits;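 active means binding response below 72% of control, or above a set upper limit, though filed actives all read lower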;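 further: 100% = DMSO only wells and 0% = binding blocked by excess unlabeled MEK5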
Starred values were filed as active, the others as inactive; / = no result given; [ ] = another dose, or the depositor's remark.

SMILES	ABCB1 inh	MEKK3 PB1 HTS	MEKK2 WT-MEK5	ABCG2 block	MEKK2mut PB1 HTS	MEKK2wt confirm	MEKK2mut confirm	MEKK3 confirm
CCCCN1C(N)=NC[C@@H]1Cc1ccc(O)cc1	/	97	106	/	1	/	/	/
COc1cccc2sc(N(CCN(C)C)C(=O)c3ccc4c(c3)CCCC4)nc12	/	104	130	/	16	/	/	/
CC(OC(=O)C(C)N1C(=O)C2C3C=CC(C4CC34)C2C1=O)C(=O)c1ccccc1 (configuration not stated)	0	145*	111	-1	1	101	3	99
O=c1oc2ccc3ccccc3c2c2c1SC(C(F)(F)F)C2 (configuration not stated)	0	124*	115	2	8	94	-7	99
Cc1ccc(-c2csc3nc(C)n(N)c(=O)c23)cc1	1	104	104	5	-1	/	/	/
CN(CCS(=O)(=O)c1ccc(Cl)cc1)Cc1cccnc1	/	138*	119	/	29	100	-1	101
CCOc1ccc(CSC(=N)N)cc1Cl	/	103	110	/	18	/	/	/
O=C(NCCCn1ccnc1)c1ccc(Cl)s1	/	102	106	/	8	/	/	/
COCCC(=O)N1CCC(Oc2ccc(C(=O)NC3CCOC(C)(C)C3)cc2)CC1 (configuration not stated)	/	98	93	/	-3	/	/	/
CN1CCN(c2ccc(NC(=O)c3ccc(-c4ccc(Cl)cc4)o3)cc2)CC1	/	108	171*	/	43*	195	72*	114
O=C1CCN(CCc2ccccc2)CCN1[C@H](CSc1ccc(Br)cc1)Cc1ccccc1	/	118	154*	/	2	142	36	105
COc1cccc(-c2nc(C(=O)NCCCN3CCOCC3)cc3c2[nH]c2ccccc23)c1	/	103	127	/	9	/	/	/
Cc1ccc(NS(=O)(=O)c2cc([N+](=O)[O-])ccc2N/N=C/c2sc(N3CCOCC3)nc2-c2ccccc2)c(C)c1	/	10*[inhibitor]	/	/	49	106	3	102
CCOc1ccc(N/C=C\C(=O)c2ccc3c(c2)OCO3)cc1	1	102	103	3	2	/	/	/
CC1CN(Cc2cn(C)nc2-c2ccc(Oc3ccccc3)cc2)CCN1C (configuration not stated)	1	112	172*	0	49	109	0	98
COCc1cc(C)nc(OCC(=O)N/N=C/c2ccc(O)cc2O)c1C#N	0	93	89	0	-3	/	/	/
O=C(Oc1ccc(C(=S)N2CCOCC2)cc1)c1cccc(Cl)c1	/	110	108	/	3	/	/	/
O=C(COC(=O)CCN1C(=O)/C(=C\C=C\c2ccccc2)SC1=S)Nc1cc(F)ccc1F	-2	92	58*[inhibitor]	-3	-34	68	-18	94
O=C(Nc1ccc(C(=O)OC2CCCCC2)cc1)c1ccncc1	/	102	103	/	1	/	/	/
O=C(CNC(=O)C(c1ccccc1)c1ccccc1)N/N=C\c1ccc(C(=O)O)cc1	/	100	99	/	-9	/	/	/
COc1ccc(CN(C(=O)c2snc(C(N)=O)c2N)C(C(=O)NC2CCCC2)c2cc(OC)ccc2OC)cc1 (configuration not stated)	/	100	95	/	-4	/	/	/
CC(NS(=O)(=O)c1ccc2c(c1)C(=O)c1cc(S(=O)(=O)NC(C)C(=O)O)ccc1-2)C(=O)O (configuration not stated)	/	104	107	/	4	/	/	/
Cc1ccc(-n2ncc3c2CC(C)(C)CC3NC(=O)CCc2c(C)noc2C)cc1 (configuration not stated)	/	97	101	/	-1	/	/	/
Cc1ccc(Nc2nc(NCc3ccco3)c3ccccc3n2)cc1	2	107	191*	2	77*	177	49	102
O=C1Cc2ccccc2Sc2cc(OCCCN3CCCCC3)ccc21	4	75*[inhibitor]	108	3	1	118	-1	99
SMILES	ABCB1 inh	MEKK3 PB1 HTS	MEKK2 WT-MEK5	ABCG2 block	MEKK2mut PB1 HTS	MEKK2wt confirm	MEKK2mut confirm	MEKK3 confirm
Cc1ccccc1NC1=NC(=S)N(CC(N)=O)C12CCOC(C)(C)C2 (configuration not stated)	/	47*[inhibitor]	48	/	-8	99	1	104
CN(Cc1ccccc1)C1CCN(Cc2ccccc2[N+](=O)[O-])CC1	/	102	105	/	9	/	/	/
CC(C)NS(=O)(=O)c1ccc(NC(=O)C(C)Oc2ccc(C(=O)c3ccccc3)cc2)cc1 (configuration not stated)	3	147*	100	13	-1	97	-9	102
O=C(COc1ccc(F)cc1Cl)N(Cc1nnc(-c2ccccc2Cl)o1)C1CC1	/	91	83	/	-10	/	/	/
CN(C)CCCN1c2ccccc2Sc2ccccc21	0	104	106	0	8	/	/	/
CN(C)CCCN(C(=O)c1cccs1)c1nc(-c2ccccc2)cs1	2	101	147*	11	5	138	19	109
Cc1cc(NC(=O)CSc2nc(-c3cccs3)cc(C(F)(F)F)n2)no1	0	89	-7.0*[inhibitor]	1	-35	96	0	100
O=C(NN1CC(C(=O)OCc2ccc(Br)cc2)CC1=O)c1ccccc1 (configuration not stated)	/	105	109	/	2	/	/	/
Cc1ccc(Nc2c(N)c(=O)oc3ccccc23)cc1	-1	0.0*[inhibitor]	0.0*[inhibitor]	0	4	101	2	98
CCOc1ccc(NC(=S)N(CCCN2CCCC2)Cc2cccn2Cc2ccc(Cl)cc2)cc1	2	110	186*	2	3	147	21	105
COc1ccccc1NC(=O)C(=O)NNS(=O)(=O)c1ccc2ccccc2c1	/	131*	118	/	31	103	5	101
COC(=O)c1ccc(N2CCN(S(=O)(=O)c3ccc(Br)cc3)CC2)c([N+](=O)[O-])c1	1	129*	124	2	8	97	-5	94
O=C(C1CCC(CNS(=O)(=O)c2ccccc2)CC1)N1CCOCC1 (configuration not stated)	/	104	108	/	10	/	/	/

Screening data deposited in PubChem by NMMLSC.
